Assay: Toxicity liver stage against HepG2, at 10uM
Format: cell-based
Set-up: test concentration 10 uM, cell line HepG2-A16-CD81EGFP
Settings: human, HepG2-A16-CD81EGFP cells; read-out: INHIBITION
Procedure, shortened: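 Uninfected HepG2-A16-CD81EGFP cells, 3 × 10^3 per well, 1536-well, plated on prespotted compound at 10 μM final, parasite-free screening media added to match infected plates; puromycin 10 μM positive, DMSO 0.5% negative; run in parallel with 48 h PbLuc assay at 37 °C, 5% CO2; viability by CellTiter-Glo luminescence, normalized to controls.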

**Q.** For Cn1c(=O)c2c(c3ccccc31)OC(C)(C)CC2, which cytotoxicity at 10 µM is on record?
**A.** 17.8%

**Q.** Which cytotoxicity at 10 µM does the source give for Cn1nnc(NCc2ccccc2OCc2ccc(Cl)cc2)n1 here?
**A.** 2.71%

**Q.** For Cn1ccnc1SC1CCc2ccccc2NC1=O (stereo unspecified), which cytotoxicity at 10 µM is on record?
**A.** -8.75%

**Q.** With CC(=O)N1Cc2nccn2CC(CNC(=O)c2cnccn2)C1 (stereo unspecified) as the compound, how does the cytotoxicity at 10 µM read?
**A.** -144%

**Q.** With CCS(=O)(=O)N1CCCC2(CCCN2C(=O)c2cscn2)C1 (stereo unspecified) as the compound, how does the cytotoxicity at 10 µM read?
**A.** 8.25%

**Q.** For Cn1ccnc1C(=O)NCc1cc(=O)n2c(n1)CN(CC1CC1)CCC2, which cytotoxicity at 10 µM is on record?
**A.** 13.8%

**Q.** For O=C(c1ccsc1)N1CCc2onc(CN3CCOCC3)c2C1, which cytotoxicity at 10 µM is on record?
**A.** 5.07%

**Q.** Which cytotoxicity at 10 µM does the source give for CCOCC(=O)N1CC[C@H]2OCC[C@@H](c3nnc(C)o3)[C@H]2C1 here?
**A.** 12%

**Q.** For COCCn1ccc(=O)c(OCC(=O)Nc2cccc(C(C)=O)c2)c1C, which cytotoxicity at 10 µM is on record?
**A.** 4.31%

**Q.** Which cytotoxicity at 10 µM does the source give for CCn1cc(-c2nn3c(C(F)(F)F)nnc3s2)c(C)n1 here?
**A.** 13.5%

**Q.** With CC(CNC(=O)c1cc(C2CC2)nc2c1cnn2C)Cn1cccn1 (stereo unspecified) as the compound, how does the cytotoxicity at 10 µM read?
**A.** 3.49%

**Q.** For Cc1nn(C)c(C)c1-c1ccc(=O)n(C(C)C(=O)NC(C)(C)C)n1 (stereo unspecified), which cytotoxicity at 10 µM is on record?
**A.** 5.75%

**Q.** For Cc1ncc(CNC(=O)CCc2c(C)noc2C)c(C2CCCN2C)n1 (stereo unspecified), which cytotoxicity at 10 µM is on record?
**A.** -8.86%

**Q.** For CC(C)OCCS(=O)(=O)N1CCN(Cc2cccn2C)CC1, which cytotoxicity at 10 µM is on record?
**A.** -17.3%

**Q.** Which cytotoxicity at 10 µM does the source give for O=C(NCc1ccnc(OCC(F)(F)F)c1)NCC1COCCO1 (stereo unspecified) here?
**A.** 1.81%

**Q.** With CCOCCN1CCN(c2ncccc2C#N)CC1CC (stereo unspecified) as the compound, how does the cytotoxicity at 10 µM read?
**A.** 5.94%

**Q.** Which cytotoxicity at 10 µM does the source give for O=C(NCC1CCS(=O)(=O)C1)N(Cc1ccccn1)C1CC1 (stereo unspecified) here?
**A.** -129%

**Q.** For Cc1ccccc1C(=O)NCC(O)c1ccc(F)c(F)c1 (stereo unspecified), which cytotoxicity at 10 µM is on record?
**A.** -10.1%

**Q.** With Cc1ccccc1-c1cc(NC(=O)NC2CC2)n(CCO)n1 as the compound, how does the cytotoxicity at 10 µM read?
**A.** 8.09%

**Q.** Which cytotoxicity at 10 µM does the source give for CC(NC(=O)Nc1nnc(-c2ccccn2)s1)C(=O)OC(C)(C)C (stereo unspecified) here?
**A.** -6.87%

**Q.** For Cc1nnc2ccc(NCC3(N4CCCCC4)CCOCC3)nn12, which cytotoxicity at 10 µM is on record?
**A.** -3.59%

**Q.** For Cc1ccc(-c2ncc(CN3CCOC(c4ccco4)C3)s2)o1 (stereo unspecified), which cytotoxicity at 10 µM is on record?
**A.** 4.37%

**Q.** For CSc1ccc(NC(=O)COCc2ccccc2)nc1, which cytotoxicity at 10 µM is on record?
**A.** 7.01%

**Q.** For O=C(NCCc1nncn1C1CC1)c1cnn(Cc2ccccc2)c1, which cytotoxicity at 10 µM is on record?
**A.** -2.36%

**Q.** With CC(C)c1ocnc1C(=O)N1CCC(=O)Nc2cccnc21 as the compound, how does the cytotoxicity at 10 µM read?
**A.** 1.15%

**Q.** With CC(C)(C)CNC(=O)CNC(=O)C1CC1 as the compound, how does the cytotoxicity at 10 µM read?
**A.** -1.15%

**Q.** For Cc1noc(CNc2ccccc2N2CCCCC2)n1, which cytotoxicity at 10 µM is on record?
**A.** -25.4%

**Q.** For Cn1cnc(-c2nc(C(=O)NCC3CCCO3)c3ccccn23)c1 (stereo unspecified), which cytotoxicity at 10 µM is on record?
**A.** -109%

**Q.** For CCc1ccc(CN(C)c2ccc(-c3nc(COC)no3)cn2)nc1, which cytotoxicity at 10 µM is on record?
**A.** -2.68%

**Q.** For O=C(CC1COCCN1)N1CCC(N2CCc3ccccc3C2)CC1 (stereo unspecified), which cytotoxicity at 10 µM is on record?
**A.** -176%

**Q.** With CN(C)c1nc2c(c(=O)[nH]1)CCN(C(=O)c1ccc(=O)[nH]c1)C2 as the compound, how does the cytotoxicity at 10 µM read?
**A.** 10.2%

**Q.** With Cc1nnc(CN(CCc2ccccc2)C2CCN(C)CC2)s1 as the compound, how does the cytotoxicity at 10 µM read?
**A.** 0.219%

**Q.** With CCc1nn(C)c(Cl)c1CN1CCC(c2cc(O)nc(C)n2)CC1 as the compound, how does the cytotoxicity at 10 µM read?
**A.** -9.74%

**Q.** Which cytotoxicity at 10 µM does the source give for C=C(C)COc1cccc(CN(CC)Cc2noc(C)n2)c1 here?
**A.** -12%

**Q.** With COc1cccc2c1OCC(CNC(=O)Cn1ccnc1C)C2 (stereo unspecified) as the compound, how does the cytotoxicity at 10 µM read?
**A.** -150%

**Q.** Which cytotoxicity at 10 µM does the source give for COc1ccc(-c2cccc(-c3ccn(CC4COCCO4)n3)c2)nn1 (stereo unspecified) here?
**A.** -7.78%

**Q.** Which cytotoxicity at 10 µM does the source give for CC[C@H]1COCCN1C(=O)c1ccc(OC)c(N2CCOCC2)c1 here?
**A.** 3.89%

**Q.** For OCCN(Cc1ccccc1)Cc1ccsc1, which cytotoxicity at 10 µM is on record?
**A.** 4.7%

**Q.** For Cc1cncc(C(=O)N2CCCC(O)(CN3CCCC3)C2)c1 (stereo unspecified), which cytotoxicity at 10 µM is on record?
**A.** 10.1%

**Q.** For COc1cc2cc(C(=O)NC(C)C(=O)O)n(C)c2c(OC)c1OC (stereo unspecified), which cytotoxicity at 10 µM is on record?
**A.** -162%

**Q.** With CS(=O)(=O)N1CCCC(C(=O)Nc2cnn(COCC(F)(F)F)c2)C1 (stereo unspecified) as the compound, how does the cytotoxicity at 10 µM read?
**A.** -11.5%

**Q.** Which cytotoxicity at 10 µM does the source give for Fc1ccc(-c2nc(CNCCn3cccn3)cs2)cc1 here?
**A.** -11.2%

**Q.** For Cc1cccc(C(=O)NC(C)CN2CCCC2=O)n1 (stereo unspecified), which cytotoxicity at 10 µM is on record?
**A.** -9.51%

**Q.** For CC(C)CCN1CCC2(CCCN(c3nncs3)C2)C1 (stereo unspecified), which cytotoxicity at 10 µM is on record?
**A.** -139%

**Q.** Which cytotoxicity at 10 µM does the source give for O=C(N1CCCC1)N1CC[C@H]2OCC[C@@]2(COc2ncccc2F)C1 here?
**A.** -151%

**Q.** Which cytotoxicity at 10 µM does the source give for Cc1nc(N2CCCC2)nc2c1CCN(Cc1ccsc1)CC2 here?
**A.** -106%

— ChEMBL document CHEMBL4513216, “Probing the Open Global Health Chemical Diversity Library for Multistage-Active Starting Points for Next-Generation Antimalarials” (ACS Infect Dis, 2020)
